Key:
[1] = molecular target: T1, Multidrug resistance-associated protein 1 (Homo sapiens, UniProt P33527); assay: Inhibition of MRP1 in human NCI-H69AR cells incubated for 180 mins in presence of daunorubicin by flow cytometry analysis; type: cell-based
In short: (§1)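 H69AR cells (doxorubicin-selected small cell lung cancer, RPMI-1640/20% FBS), about 60,000 per well, preincubated 15 min with compound (100 nM–100 µM added solutions, in unsupplemented medium), then daunorubicin (30 µM solution added); steady state after 180 min, 37 °C, 5% CO2. Cells resuspended; flow cytometry, 488 nm excitation, FL3 (≥670 nm). Reference inhibitor 75 at 10 µM = 100%; Imax relative to it.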

[2] = molecular target: T2, MRP1 (Homo sapiens, UniProt P33527); assay: Inhibition of MRP1 in human NCI-H69AR cells assessed as maximum inhibition incubated for 180 mins in presence of daunorubicin by flow cytometry analysis relative to control; type: cell-based; conditions: probe daunorubicin, read-out: Imax; in short: as §1
[3] = molecular target: T3, P-gp (ABCB1) (Homo sapiens, UniProt P08183); assay: Inhibition of P-gp (unknown origin) at 10 uM incubated for 30 mins by calcein AM analysis relative to control; conditions: probe calcein AM
In short: (§2)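 A2780/ADR cells (doxorubicin-selected, P-gp overexpressing), about 30,000 per well in Krebs-HEPES buffer pH 7.4, incubated 30 min at 37 °C with compound (100 nM–100 µM added solutions). Calcein AM (3.125 µM solution added) then fluorescence read every 60 s at 37 °C, ex 485/em 520 nm; slope over minutes 5–30 plotted vs log concentration. Cyclosporine A 10 µM = 100% inhibition, buffer = 0%.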

[4] = molecular target: T4, BCRP (ABCG2) (Homo sapiens, UniProt Q9UNQ0); assay: Inhibition of BCRP (unknown origin) expressed in dog MDCK-II cells assessed as maximum inhibition using pheophorbide A as substrate preincubated for 20 mins followed by substrate addition and measured after 120 mins by flow cytometry analysis relative to control; type: cell-based; conditions: probe pheophorbide A, time 140 min, read-out: Imax
T4 sequence (Q9UNQ0 whole entry): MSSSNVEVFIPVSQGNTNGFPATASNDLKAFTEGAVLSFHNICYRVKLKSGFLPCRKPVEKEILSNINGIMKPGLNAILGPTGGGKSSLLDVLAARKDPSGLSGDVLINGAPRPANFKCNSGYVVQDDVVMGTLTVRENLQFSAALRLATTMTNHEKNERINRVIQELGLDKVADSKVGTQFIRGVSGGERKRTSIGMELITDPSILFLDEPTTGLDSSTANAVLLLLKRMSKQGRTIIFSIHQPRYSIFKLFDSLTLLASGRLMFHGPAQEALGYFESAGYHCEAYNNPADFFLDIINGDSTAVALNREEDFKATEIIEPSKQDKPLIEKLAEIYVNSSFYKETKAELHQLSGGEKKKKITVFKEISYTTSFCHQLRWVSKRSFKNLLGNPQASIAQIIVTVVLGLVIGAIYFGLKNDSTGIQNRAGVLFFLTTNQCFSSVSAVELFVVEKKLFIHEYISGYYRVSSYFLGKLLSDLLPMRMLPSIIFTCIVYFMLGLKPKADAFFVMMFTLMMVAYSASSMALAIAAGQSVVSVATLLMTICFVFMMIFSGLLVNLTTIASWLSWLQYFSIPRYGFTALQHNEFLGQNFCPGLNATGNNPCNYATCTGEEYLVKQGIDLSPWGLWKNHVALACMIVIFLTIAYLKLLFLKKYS
In short: (§3)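 MDCK II cells transfected with human wild-type BCRP cDNA C-terminally fused to GFP, grown in DMEM/10% FBS. About 45,000 cells per well preincubated 20 min at 37 °C, 5% CO2 with compound (100 nM–100 µM added solutions), then pheophorbide A (5 µM solution added) for 120 min to steady state. Resuspended; flow cytometry, 488 nm excitation, FL3 (≥670 nm); GFP in FL1. Reference inhibitor 24 at 10 µM = 100%.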

[5] = molecular target: T4, BCRP (ABCG2); assay: Inhibition of BCRP (unknown origin) expressed in dog MDCK-II cells at 10 uM using pheophorbide A as substrate preincubated for 20 mins followed by substrate addition and measured after 120 mins by flow cytometry analysis relative to control; type: cell-based; conditions: probe pheophorbide A; in short: as §3
[6] = molecular target: T5, ATP-dependent translocase ABCB1 (Homo sapiens, UniProt P08183); assay: Inhibition of P-gp (unknown origin) incubated for 30 mins by calcein AM analysis; in short: as §2
[7] = molecular target: T3, P-gp (ABCB1); assay: Inhibition of P-gp (unknown origin) expressed in dog MDCK-MDR1cells assessed as maximum inhibition by calcein AM accumulation assay relative to control; type: cell-based; conditions: MDCK-MDR1 cells, probe calcein AM, read-out: Imax
[8] = molecular target: T6, Broad substrate specificity ATP-binding cassette transporter ABCG2 (Homo sapiens, UniProt Q9UNQ0); assay: Inhibition of BCRP (unknown origin) expressed in dog MDCK-II cells using pheophorbide A as substrate preincubated for 20 mins followed by substrate addition and measured after 120 mins by flow cytometry analysis; type: cell-based; in short: as §3
T6 sequence (Q9UNQ0 whole entry): T4 sequence (Q9UNQ0 whole entry)

[9] = molecular target: T2, MRP1; assay: Inhibition of MRP1 in human NCI-H69AR cells assessed as maximum inhibition at 10 uM incubated for 180 mins in presence of daunorubicin by flow cytometry analysis relative to control; type: cell-based; conditions: probe daunorubicin; in short: as §1
[10] = molecular target: T2, MRP1; assay: Inhibition of MRP1 in human NCI-H69AR cells at 10 uM incubated for 180 mins in presence of daunorubicin by flow cytometry analysis relative to control; type: cell-based; conditions: probe daunorubicin; in short: as §1
[11] = molecular target: T1, Multidrug resistance-associated protein 1; assay: Inhibition of MRP1 (unknown origin)
[12] = molecular target: T5, ATP-dependent translocase ABCB1; assay: Inhibition of P-gp (unknown origin)
[13] = molecular target: T6, Broad substrate specificity ATP-binding cassette transporter ABCG2; assay: Inhibition of BCRP (unknown origin)
In short: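 Pheophorbide A accumulation in MDCK II cells transfected with human wild-type BCRP cDNA C-terminally linked to GFP, ~45,000 cells/well. Compound (100 nM–100 µM) preincubated 20 min at 37 °C, 5% CO2. Pheophorbide A stock 5 µM added, then 120 min to steady state. Flow cytometry read-out: FL3 (≥670 nm, 488 nm excitation).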

[14] = molecular target: T3, P-gp (ABCB1); assay: Inhibition of P-gp (unknown origin) expressed in dog MDCK-MDR1cells assessed as maximum inhibition at 10 uM by calcein AM accumulation assay relative to control; type: cell-based; conditions: MDCK-MDR1 cells, probe calcein AM
[15] = molecular target: T1, Multidrug resistance-associated protein 1; assay: Inhibition of human MRP1 expressed in human MDR cells measured for 2 hrs; type: cell-based
[16] = Inhibition of cell growth in SN-38 resistant dog MDCK-II-BCRP cells expressing BCRP measured for 72 hrs by MTT assay; type: functional; conditions: Canis lupus familiaris
In short: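 Reversal assay: resistant lines (A2780/ADR, H69AR, MDCK II BCRP) and parental lines seeded as for MTT assay with modulator solutions of 1, 10 and 100 µM added (final 0.1, 1, 10 µM) and daunorubicin (P-gp, MRP1) or SN-38 (BCRP) at final 10 nM–10 µM. 72 h, MTT read-out; GI50 by variable-slope fit. Resistance factor = resistant/sensitive GI50; potentiation factor = GI50 without/with modulator.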

[17] = Inhibition of SN-38 sensitive dog MDCK-II-BCRP cells expressing BCRP measured for 72 hrs by MTT assay; type: functional; conditions: Canis lupus familiaris
[18] = molecular target: T6, Broad substrate specificity ATP-binding cassette transporter ABCG2; assay: Inhibition of BCRP (unknown origin) expressed in MDCK cells assessed as increase in Hoechst 33342 accumulation incubated for 30 mins by Hoechst 33342 dye based fluorescence assay; type: cell-based
[19] = molecular target: T1, Multidrug resistance-associated protein 1; assay: Inhibition of MRP1 (unknown origin) measured for 2 hrs
[20] = molecular target: T6, Broad substrate specificity ATP-binding cassette transporter ABCG2; assay: Inhibition of BCRP (unknown origin) expressed in MDCK cells assessed as increase in Hoechst 33342 accumulation incubated for 60 mins by Hoechst 33342 dye based fluorescence assay; type: cell-based

T1 sequence (P33527 whole entry): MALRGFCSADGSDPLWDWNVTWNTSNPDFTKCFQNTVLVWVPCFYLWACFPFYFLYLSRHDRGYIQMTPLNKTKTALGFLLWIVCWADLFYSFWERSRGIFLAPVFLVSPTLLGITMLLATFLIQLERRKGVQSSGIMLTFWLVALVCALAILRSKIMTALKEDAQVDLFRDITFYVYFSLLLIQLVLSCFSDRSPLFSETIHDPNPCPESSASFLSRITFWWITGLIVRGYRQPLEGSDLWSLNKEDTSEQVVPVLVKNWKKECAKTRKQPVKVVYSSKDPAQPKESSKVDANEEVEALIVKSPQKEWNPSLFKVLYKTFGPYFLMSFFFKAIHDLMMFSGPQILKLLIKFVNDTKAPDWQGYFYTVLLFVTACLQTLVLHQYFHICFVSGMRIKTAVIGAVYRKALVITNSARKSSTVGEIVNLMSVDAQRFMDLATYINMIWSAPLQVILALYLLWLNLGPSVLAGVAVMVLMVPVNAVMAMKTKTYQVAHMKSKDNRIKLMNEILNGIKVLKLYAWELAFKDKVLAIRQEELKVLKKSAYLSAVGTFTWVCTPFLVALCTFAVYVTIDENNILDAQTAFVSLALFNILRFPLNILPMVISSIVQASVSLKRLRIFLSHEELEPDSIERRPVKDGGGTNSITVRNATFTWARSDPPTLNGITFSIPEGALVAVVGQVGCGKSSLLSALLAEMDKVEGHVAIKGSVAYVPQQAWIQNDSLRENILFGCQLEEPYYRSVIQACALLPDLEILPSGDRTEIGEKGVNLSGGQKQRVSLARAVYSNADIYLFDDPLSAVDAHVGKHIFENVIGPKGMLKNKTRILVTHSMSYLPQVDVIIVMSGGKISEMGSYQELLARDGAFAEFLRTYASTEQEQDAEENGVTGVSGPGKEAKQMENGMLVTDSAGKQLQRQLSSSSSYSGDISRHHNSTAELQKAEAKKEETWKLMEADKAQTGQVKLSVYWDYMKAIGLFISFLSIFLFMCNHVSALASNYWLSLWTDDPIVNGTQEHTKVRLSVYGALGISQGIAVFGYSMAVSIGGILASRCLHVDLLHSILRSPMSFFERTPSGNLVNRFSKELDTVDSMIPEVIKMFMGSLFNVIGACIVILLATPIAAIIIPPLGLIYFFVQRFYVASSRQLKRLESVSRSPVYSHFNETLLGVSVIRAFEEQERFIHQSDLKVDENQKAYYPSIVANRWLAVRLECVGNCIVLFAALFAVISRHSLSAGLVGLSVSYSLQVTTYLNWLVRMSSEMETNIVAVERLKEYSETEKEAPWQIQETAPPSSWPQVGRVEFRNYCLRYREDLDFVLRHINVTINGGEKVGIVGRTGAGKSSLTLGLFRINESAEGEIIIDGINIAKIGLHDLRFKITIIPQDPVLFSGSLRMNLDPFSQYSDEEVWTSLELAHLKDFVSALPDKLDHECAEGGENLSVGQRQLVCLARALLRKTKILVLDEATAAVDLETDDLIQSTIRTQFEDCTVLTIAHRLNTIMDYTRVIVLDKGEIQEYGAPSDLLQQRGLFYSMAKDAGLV
T2 sequence (P33527 whole entry): as above
T3 sequence (P08183 whole entry): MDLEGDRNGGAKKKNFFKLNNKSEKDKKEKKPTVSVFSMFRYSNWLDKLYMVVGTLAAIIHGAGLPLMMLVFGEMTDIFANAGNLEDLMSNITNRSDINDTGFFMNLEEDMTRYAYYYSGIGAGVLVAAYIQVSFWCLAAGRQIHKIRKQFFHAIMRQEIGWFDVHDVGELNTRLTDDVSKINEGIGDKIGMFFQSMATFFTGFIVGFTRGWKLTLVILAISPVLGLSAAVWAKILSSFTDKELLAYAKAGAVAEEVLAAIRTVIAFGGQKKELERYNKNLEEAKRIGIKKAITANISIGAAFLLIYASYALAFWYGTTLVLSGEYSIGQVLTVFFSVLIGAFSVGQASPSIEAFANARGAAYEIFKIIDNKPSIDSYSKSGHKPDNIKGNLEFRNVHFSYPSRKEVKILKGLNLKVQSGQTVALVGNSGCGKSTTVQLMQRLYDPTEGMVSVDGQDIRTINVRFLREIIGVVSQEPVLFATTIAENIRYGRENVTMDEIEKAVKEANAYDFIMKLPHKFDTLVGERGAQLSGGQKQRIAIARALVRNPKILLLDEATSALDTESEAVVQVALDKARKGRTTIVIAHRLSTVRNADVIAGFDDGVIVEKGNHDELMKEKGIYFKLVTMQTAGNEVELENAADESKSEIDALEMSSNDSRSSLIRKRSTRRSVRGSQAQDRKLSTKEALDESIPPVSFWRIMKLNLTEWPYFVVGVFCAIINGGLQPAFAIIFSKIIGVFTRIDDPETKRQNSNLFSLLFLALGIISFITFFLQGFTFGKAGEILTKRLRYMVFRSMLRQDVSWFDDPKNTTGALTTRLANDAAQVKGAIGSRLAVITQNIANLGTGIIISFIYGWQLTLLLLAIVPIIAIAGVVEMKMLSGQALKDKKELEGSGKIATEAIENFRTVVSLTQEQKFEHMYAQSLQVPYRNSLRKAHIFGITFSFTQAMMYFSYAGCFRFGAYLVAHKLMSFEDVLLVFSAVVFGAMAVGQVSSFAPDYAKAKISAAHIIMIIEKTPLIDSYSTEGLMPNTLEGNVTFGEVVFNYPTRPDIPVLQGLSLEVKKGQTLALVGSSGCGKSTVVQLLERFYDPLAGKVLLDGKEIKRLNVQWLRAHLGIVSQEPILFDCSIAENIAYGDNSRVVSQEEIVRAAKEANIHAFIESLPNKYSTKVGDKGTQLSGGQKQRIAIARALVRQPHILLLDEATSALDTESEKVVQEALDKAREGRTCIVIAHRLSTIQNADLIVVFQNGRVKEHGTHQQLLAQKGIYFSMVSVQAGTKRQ
T5 sequence (P08183 whole entry): as above

Row | IC50 [1] | inhibition at 0.5 h, 10 µM [3] | inhibition at 2 h, 10 µM [5] | IC50 [6] | IC50 [8] | inhibition at 3 h, 10 µM [9] | inhibition at 3 h, 10 µM [10] | inhibition at 10 µM [14] | Structure (SMILES) | other results
1 | 405 nM | > 25% | > 25% | 1110 nM | 839 nM | 60% | > 25% |  | c1ccc(CCN2CCN(c3ncnc4c3[nH]c3ccccc34)CC2)cc1 | Emax at 3 h [2]: 61%; Emax at 2 h [4]: 28%; Emax [7]: 26%
2 | 717 nM | > 25% | > 25% | 3920 nM | 7930 nM | 60% | > 25% | 30% | c1ccc2c(c1)[nH]c1c(N3CCN(Cc4ccc5c(c4)OCO5)CC3)ncnc12 | 
3 | 363 nM | > 25% | > 25% | 9490 nM | 6080 nM | 60% | > 25% | 30% | c1ccc(CN2CCN(c3ncnc4c3[nH]c3ccccc34)CC2)cc1 | 
4 | 524 nM | > 25% | > 25% | 1640 nM | 1390 nM |  | > 25% |  | N#Cc1cn(CCc2ccccc2)c2c(N3CCN(CCc4c[nH]c5ccccc45)CC3)ncnc12 | 
5 | 345 nM | > 25% | > 25% | 10700 nM | 11600 nM | 60% | > 25% | 30% | c1ccc(CCN2CCN(c3ncnc4c3[nH]c3ccccc34)CC2)nc1 | 
6 | 405 nM | > 25% | > 25% | 4480 nM | 4070 nM |  | > 25% |  | N#Cc1cn(Cc2ccccc2)c2c(N3CCN(CCc4c[nH]c5ccccc45)CC3)ncnc12 | 

The remaining lines, values behind:

Row | Structure (SMILES) | IC50 [1] | inhibition at 0.5 h, 10 µM [3] | inhibition at 2 h, 10 µM [5] | IC50 [6] | IC50 [8] | inhibition at 3 h, 10 µM [9] | inhibition at 3 h, 10 µM [10] | inhibition at 10 µM [14] | other results
7 | N#Cc1cn(Cc2ccccc2)c2c(NCCCc3ccccc3)ncnc12 |  |  |  |  |  |  |  |  | IC50 [11]: 790 nM; IC50 [12]: 14000 nM; IC50 [13]: 20400 nM
8 | N#Cc1c2n(c3c(N4CCN(CCc5ccc(F)c(F)c5)CC4)nc(-c4ccncc4)nc13)CCCC2 |  |  |  |  |  |  |  |  | IC50 [15]: 1310 nM; IC50 [12]: 105 nM
9 | COc1ccccc1-n1cc(C#N)c2ncnc(N3CCN(Cc4ccccc4)CC3)c21 | 327 nM | > 25% | > 25% | 19100 nM | 37900 nM |  | > 25% |  | 
10 | c1ccc2c(CCN3CCN(c4ncnc5c4[nH]c4ccccc45)CC3)c[nH]c2c1 | 921 nM | > 25% | > 25% | 3500 nM | 6210 nM | 60% | > 25% | 30% | 
11 | COc1cc(N(C)C(=O)Cc2cccc(-n3c(=O)c4c(C)onc4c4c(Cl)cccc43)c2)cc(OC)c1OC |  |  |  |  |  |  |  |  | IC50 [11]: 320 nM; IC50 [12]: 1330 nM
12 | CCc1c2c(nc3ccc(O)cc13)-c1cc3c(c(=O)n1C2)COC(=O)[C@]3(O)CC [7-ETHYL-10-HYDROXYCAMPTOTHECIN] |  |  |  |  |  |  |  |  | GI50 [16]: 1710 nM; GI50 [17]: 86 nM
13 | COc1ccc(Nc2nc(-c3ccccc3)nc3ccccc23)cc1OC |  |  |  |  |  |  |  |  | IC50 [18]: 1190 nM
14 | O=C(c1ccco1)N1CCN(c2ncnc3c2[nH]c2ccccc23)CC1 | 169 nM | > 25% | > 25% |  | 6060 nM | 60% | > 25% | 30% | 
15 | c1ccc(N2CCN(c3ncnc4c3[nH]c3ccccc34)CC2)nc1 | 495 nM | > 25% | > 25% | 5000 nM | 1810 nM |  | > 25% | 30% | 
16 | N#Cc1cn(C2CC2)c2c(N3CCN(CCc4c[nH]c5ccccc45)CC3)ncnc12 | 316 nM | > 25% | > 25% | 3850 nM | 18900 nM |  | > 25% |  | 
17 | N#Cc1c2n(c3c(N4CCN(CCc5c[nH]c6ccccc56)CC4)ncnc13)CCCC2 | 344 nM | > 25% | > 25% | 5620 nM | 3410 nM |  | 25% |  | IC50 [13]: 3410 nM
18 | COc1ccc(C(=O)/C=C/c2ccc(OC)c(OC)c2)c(OC(=O)c2ccccc2OC)c1 |  |  |  |  |  |  |  |  | IC50 [12]: 2160 nM
19 | c1ccc(N2CCN(c3ncnc4c3[nH]c3ccccc34)CC2)cc1 | 146 nM | > 25% | > 25% |  | 1100 nM | 60% | > 25% | 30% | 
20 | COc1cc2c(cc1OC)CN(CCn1c(-c3ccc(N(C)C)cc3)nc3ccc([N+](=O)[O-])cc3c1=O)CC2 |  |  |  |  |  |  |  |  | IC50 [19]: 400 nM; IC50 [12]: 600 nM
21 | c1ccc(C(c2ccccc2)N2CCN(c3ncnc4c3[nH]c3ccccc34)CC2)cc1 | 409 nM | > 25% | > 25% | 2330 nM | 1380 nM | 60% | > 25% | 30% | 
22 | COc1ccc(/C=C/C(=O)c2ccccc2NC(=O)c2cnc3ccccc3c2)cc1OC |  |  |  |  |  |  |  |  | IC50 [12]: 494 nM; IC50 [20]: 573 nM

Source: ChEMBL document CHEMBL5260824, “9-Deazapurines as Broad-Spectrum Inhibitors of the ABC Transport Proteins P-Glycoprotein, Multidrug Resistance-Associated Protein 1, and Breast Cancer Resistance Protein” (J Med Chem, 2017)
